# Compounds with a hit are over-represented: about 5.4% of the library has one in this group of screens.
# Mdm2 MdmX PPI: disrupts the human Mdm2-MdmX interaction; O15151+Q00987; SaOS-2 split-luciferase Mdm2/MdmX complementation, luminescence; inhibition, % at 8 µM; hit rate 3% among 330,000;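 active means inhibition of at least 50% at 8 µM in the primary screen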
# Target sequence (O15151 whole entry, looked up): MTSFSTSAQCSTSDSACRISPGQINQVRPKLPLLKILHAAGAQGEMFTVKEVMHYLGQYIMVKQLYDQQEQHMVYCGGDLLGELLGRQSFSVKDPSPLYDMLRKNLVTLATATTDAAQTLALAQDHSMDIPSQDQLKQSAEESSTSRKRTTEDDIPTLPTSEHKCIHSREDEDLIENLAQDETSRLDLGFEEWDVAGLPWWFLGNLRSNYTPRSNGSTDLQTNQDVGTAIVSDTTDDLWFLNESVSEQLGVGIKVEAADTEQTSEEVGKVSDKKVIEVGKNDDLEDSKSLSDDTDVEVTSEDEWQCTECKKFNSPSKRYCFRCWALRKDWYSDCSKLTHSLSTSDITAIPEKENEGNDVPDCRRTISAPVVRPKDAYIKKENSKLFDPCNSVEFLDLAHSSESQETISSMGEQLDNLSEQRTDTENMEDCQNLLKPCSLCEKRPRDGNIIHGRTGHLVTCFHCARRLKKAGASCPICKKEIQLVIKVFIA
# Target sequence (Q00987 whole entry, looked up): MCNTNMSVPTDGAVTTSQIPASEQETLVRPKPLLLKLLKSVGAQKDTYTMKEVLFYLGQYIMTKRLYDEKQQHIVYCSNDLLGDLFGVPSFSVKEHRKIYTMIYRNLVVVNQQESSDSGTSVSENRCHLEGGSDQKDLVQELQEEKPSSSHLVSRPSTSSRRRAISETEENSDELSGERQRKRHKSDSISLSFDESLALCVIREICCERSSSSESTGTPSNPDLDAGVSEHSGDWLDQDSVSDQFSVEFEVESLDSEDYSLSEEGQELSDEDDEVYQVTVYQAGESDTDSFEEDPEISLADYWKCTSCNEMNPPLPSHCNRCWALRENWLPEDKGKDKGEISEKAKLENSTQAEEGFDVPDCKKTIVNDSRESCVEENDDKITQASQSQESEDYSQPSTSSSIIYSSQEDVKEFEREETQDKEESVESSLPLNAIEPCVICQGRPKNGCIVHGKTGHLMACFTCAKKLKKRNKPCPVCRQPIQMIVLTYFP
# aSyn UTR inh: MLPCN primary screen, SNCA 5' untranslated region; hit rate 0.82% among 300,000; inhibition, % (tested at 7.5 µM); alpha-synuclein 5'UTR reporter, inhibitor activity; in the data active means inhibition above about 60%; inconclusive means no clear call, values can overlap the other calls;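 further: H4 neuroglioblastoma cells stably carrying SNCA 5'UTR luciferase fusion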
# SKKanGAS inh: inhibitors of SKKanGAS S. pyogenes growth in kanamycin (SK-promoter or general growth effect). BacTiter-Glo, 6 h. hit rate 1.3% among 300,000. AID 1662. inhibition, % at 7.5 µM;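 active means mean replicate score, as percent of positive control median, at least 50; inconclusive means mean below 50 but one replicate at or above 50; inactive means mean and every replicate below 50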;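 further: strain carries kanamycin resistance gene driven by streptokinase promoter and grows in 40 µg/ml kanamycin; loss of luminescence reflects streptokinase promoter inhibition or plain growth inhibition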
# CSC inhib: blocks cancer stem cells; inhibition, % at 7.5 µM; AID 2717; cancer stem cell-like cells viability, luminescence; hit rate 1.1% among 300,000; in the data active means inhibition above about 75%; inconclusive means no clear call, values can overlap the other calls; tested in HMLE shEcad cells
# T cruzi inh: blocks replication of Trypanosoma cruzi. T. cruzi beta-gal in NIH3T3, luminescence, 90 h. inhibition, % (test concentration not listed). hit rate 1.4% among 300,000;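 active means mean inhibition across valid replicates above about 55%, limit read from the data; inconclusive means mean below that limit but half or more replicates reach it; inactive means mean below it, under half of replicates reach it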;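 further: signal also drops with host cell toxicity which is not excluded here; higher percent means less beta-gal luminescence so fewer parasites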
#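 System: Mouse NIH/3T3 fibroblasts infected with β-gal-expressing T. cruzi Tulahuen C4 | Quantity: NIH/3T3 cells, 5,000 per well | Reagent: 5000 reporter trypomastigotes per well | Dosing: Compound pinned at 50 nL/well, DMSO | Schedule: 3 h host attachment, then at least 90 h co-culture | Detection: GalScreen luminescence, 60 min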
# Mdm2 MdmX conf: confirmation of human Mdm2/MdmX interaction inhibitors | shares compounds with Mdm2 MdmX PPI | Mdm2-MdmX binding, luminescent assay | inhibition, % at 8 µM | hit rate 55% among 10,000 | AID 489028; in the data active means inhibition above about 40%
# Full FLuc ctr: inhibits full-length luciferase, flagging false Mdm2/MdmX hits | shares compounds with Mdm2 MdmX PPI | hit rate 77% among 6,200 | inhibition, % at 8 µM | SaOS-2 full-length luciferase counterscreen, luminescence;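 active means mean inhibition at 8 µM reaching about 37%, which flags the compound as non-specific, limit read from the data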;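 further: p53-null SaOS-2 cells with luciferase driven by a doxycycline-inducible promoter; compound on cells about two nights before reading with doxycycline added after day one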
# Numbers stand for hits; . = inactive; ? = inconclusive; / = no result given.
SMILES,Mdm2 MdmX PPI,aSyn UTR inh,SKKanGAS inh,CSC inhib,T cruzi inh,Mdm2 MdmX conf,Full FLuc ctr
O=C(CSc1ccc(-c2ccccn2)nn1)c1ccccc1,.,.,.,.,.,/,/
CCN(CC)CCCN(C(=O)c1cccc(C)c1)c1nc(-c2ccc(OC)cc2)cs1,56,.,.,.,.,.,84
C/C(=N\NC(=O)C(C)Sc1ccccc1)c1ccc([N+](=O)[O-])cc1 (stereo not given),.,.,.,.,.,/,/
COC(=O)C(Cc1ccc(O)cc1)N1Cc2ccccc2C1=O (stereo not given),.,.,.,.,.,/,/
CCN1CCN(c2ncnc3c2c(-c2ccccc2)cn3-c2ccc(F)cc2)CC1,.,.,.,.,.,/,/
CCN(CC)CCCN(C(=O)c1ccc(Br)cc1)c1nc(-c2ccc(OC)cc2)cs1,.,.,.,.,.,/,/
C[C@@H]1CC=C[C@H]2[C@H]1C(=O)N(Cc1ccccc1)[C@H]2c1ccc2ccccc2c1Br,84.1,.,57.2,/,.,.,/
CCn1c(Oc2ccccc2C)nc2c1c(=O)n(C)c(=O)n2C,57,.,.,/,.,42,43
CN(C)c1ccc(/C=C(/C(=O)c2ccc(Cl)cc2Cl)n2cncn2)cc1,.,.,.,.,.,/,/
Nc1c(C(=O)CSc2nc3ccccc3o2)c(=O)[nH]c(=O)n1C1CC1,79.6,/,/,/,/,.,/
COc1ccc(-c2csc(-n3ncc(-c4ccccn4)c3N)n2)cc1,57.5,.,.,/,.,.,/
Cc1cc(C)c(-n2c(SCCS(=O)(=O)c3ccc(F)cc3)n[nH]c2=O)c(C)c1,.,.,.,.,.,/,/
Cc1cccc(Sc2c(C=O)c3ccccc3n2C)c1,.,.,.,.,.,/,/
C=CCc1cc(/C=C2/NC(=O)NC2=O)cc(OCC)c1O,.,.,.,.,.,/,/
CSc1ccc(C(=O)N2CCC(CCC(=O)NC3CC3)CC2)cc1,.,.,.,.,.,/,/
COc1cc(OC)c(OC)cc1/C=C1\CCC/C(=C\c2cc(OC)c(OC)cc2OC)C1=O,66.9,.,.,/,58.9,42.9,81.9
O=C(CSc1nnc(-c2cccnc2)o1)Nc1cccc(Cl)c1,.,.,.,.,.,/,/
c1ccc(-c2cc(-c3nnc4n3N=C(c3ccc5ccccc5c3)CS4)[nH]n2)cc1,56.9,.,.,92.3,58.8,78.3,75.8
COc1ccc(N(C(=O)c2ccccc2C)S(=O)(=O)c2cccs2)cc1,59,.,.,?,.,53,105
CCO[C@@H]1OC(C(=O)N2CCN(C)CC2)=C[C@H](C(C)(C)C)[C@H]1CCCO,.,.,.,.,.,/,/
CC(C)(C)c1ccc(-c2nnc3sc(-c4ccccn4)nn23)cc1,66.2,.,.,.,.,64.7,.
O=C(Oc1c(-c2ccccc2)c(=O)n2c3c(cccc13)CC2)c1ccc(F)cc1,54.5,.,.,.,.,.,/
COC(=O)C1=C(C)N(Cc2ccccc2)C(=NCc2cccc(C(F)(F)F)c2)N[C@H]1c1cccc(C(F)(F)F)c1,100,/,/,/,/,100,49
O=C(O)CSc1ncnc2scc(-c3ccccc3)c12,.,.,.,.,.,/,/
COc1ccc(-c2nc(NC(=O)C3CCN(c4nc5ccccc5o4)CC3)sc2C)cc1,51,.,.,.,.,.,/
SMILES,Mdm2 MdmX PPI,aSyn UTR inh,SKKanGAS inh,CSC inhib,T cruzi inh,Mdm2 MdmX conf,Full FLuc ctr
CC(=O)Nc1ccc(Nc2c([N+](=O)[O-])c(=O)n(-c3ccccc3)c3ccccc23)cc1,60.9,.,.,.,.,.,/
CCN(CC)S(=O)(=O)c1ccc(N/N=C/c2ccc(O)cc2O)nc1,64.8,90.0,.,112.0,.,78.5,49.9
N/C(=N\OC(=O)c1ccc(Cl)cc1)c1ccc(Cl)cc1,.,.,.,.,.,/,/
CC(C)(C)c1ccc(C(=O)NCCOc2ccccc2F)cc1,62,77,.,.,.,73,148
Cc1ccc2c(c1)c(N=NC(N)=S)c(O)n2Cc1ccccc1,.,.,.,.,.,/,/
Cn1c(SCC(=O)N/N=C/c2cccnc2)nnc1-c1ccccc1,.,.,.,.,.,/,/
O=C(Cn1ncc(Cl)c(Cl)c1=O)N1CCN(S(=O)(=O)c2ccc3ccccc3c2)CC1,100.2,.,/,102.2,.,100.2,53.0
COC(=O)C1=C(Nc2ccc(C)cc2)C=C(C)C(C(=O)OC)C1c1ccc(OC)cc1 (stereo not given),.,.,.,.,.,/,/
